Measurements published in ChEMBL document CHEMBL3102810, “Alkylamino derivatives of pyrazinamide: synthesis and antimycobacterial evaluation” (Bioorg Med Chem Lett, 2014).
Values after ≈ are worked out from the molar mass of the structure shown. Active and inactive are the calls of the source. The calls are words filed in the database; no cut-off is given here.

Experiments:
Lichtheimia corymbifera = experiment: Antifungal activity against Absidia corymbifera 272 after 72 to 120 hrs by microdilution broth method; assay type: functional, organism-based
[1] = test system: Mycolicibacterium fortuitum; experiment: Antimycobacterial activity against pyrazinamide-resistant Mycobacterium fortuitum; assay type: functional
Mycobacterium avium [2] = experiment: Antimycobacterial activity against pyrazinamide-resistant Mycobacterium avium CNCTC My 152/73 after 5 days by microplate alamar blue assay; assay type: functional; settings: CNCTC My 152/73, 120 h
How it was run: (§1)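 Microplate alamar blue assay run at pH 5.6, using conditions optimized for pyrazinamide. Strains came from the Czech National Collection of Type Cultures. MIC was read in µg/mL and converted to µM using molecular weight.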

Candida tropicalis = experiment: Antifungal activity against Candida tropicalis 156 after 72 to 120 hrs by microdilution broth method; assay type: functional, organism-based
[3] = test system: Staphylococcus epidermidis; experiment: Antibacterial activity against Staphylococcus epidermidis H 6966/08 after 48 hrs by microdilution broth method; assay type: functional
How it was run: (§2)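 Antibacterial screen with compound concentrations up to a highest level of 500 µM. Results expressed as MIC in µM.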

Escherichia coli = experiment: Antibacterial activity against Escherichia coli CCM 4517 after 24 to 48 hrs by microdilution broth method; assay type: functional, organism-based; how it was run: as §2
Staphylococcus aureus = experiment: Antibacterial activity against Staphylococcus aureus CCM 4516/08 after 24 to 48 hrs by microdilution broth method; assay type: functional, organism-based; how it was run: as §2
Klebsiella pneumoniae [4] = experiment: Antibacterial activity against Klebsiella pneumoniae D 11750/08 after 24 to 48 hrs by microdilution broth method; assay type: functional, organism-based; how it was run: as §2
Nakaseomyces glabratus = experiment: Antifungal activity against Candida glabrata 20/I after 72 to 120 hrs by microdilution broth method; assay type: functional, organism-based
Mycobacterium avium [5] = experiment: Antimycobacterial activity against pyrazinamide-resistant Mycobacterium avium; assay type: functional
Pichia kudriavzevii = experiment: Antifungal activity against Candida krusei E28 after 72 to 120 hrs by microdilution broth method; assay type: functional, organism-based
Mycobacterium avium [6] = experiment: Antimycobacterial activity against pyrazinamide-resistant Mycobacterium avium CNCTC My 80/72 after 5 days by microplate alamar blue assay; assay type: functional; settings: CNCTC My 80/72, 120 h; how it was run: as §1
Candida albicans = experiment: Antifungal activity against Candida albicans ATCC 44859 after 72 to 120 hrs by microdilution broth method; assay type: functional, organism-based
[7] = test system: Staphylococcus epidermidis; experiment: Antibacterial activity against Staphylococcus epidermidis H 6966/08 up to 500 uM after 24 to 48 hrs by microdilution broth method; assay type: functional, organism-based; how it was run: as §2
[8] = test system: Trichophyton mentagrophytes; experiment: Antifungal activity against Trichophyton mentagrophytes after 72 to 120 hrs by microdilution broth method; assay type: functional, organism-based
[9] = test system: Mycobacterium tuberculosis; experiment: Antimycobacterial activity against pyrazinamide-sensitive Mycobacterium tuberculosis; assay type: functional
[10] = Lipophilicity, log K of the compound by HPLC analysis; assay type: physicochemical
[11] = test system: Trichophyton mentagrophytes; experiment: Antifungal activity against Trichophyton mentagrophytes 445 after 72 to 120 hrs by microdilution broth method; assay type: functional, organism-based
Enterococcus sp. = experiment: Antibacterial activity against Enterococcus sp. J 14365/08 after 24 to 48 hrs by microdilution broth method; assay type: functional, organism-based; how it was run: as §2
Aspergillus fumigatus = experiment: Antifungal activity against Aspergillus fumigatus 231 after 72 to 120 hrs by microdilution broth method; assay type: functional, organism-based
HepG2 = experiment: Cytotoxicity against human HepG2 cells after 24 hrs; assay type: cell-based; settings: HepG2, 24 h
How it was run: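 HepG2 human liver cells; loss of viability measured by a colorimetric tetrazolium-reduction assay. IC50 derived from the toxicity curves. Where limited solubility in the culture medium capped the tested concentration, only an estimate of the toxic concentration was given.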

Trichosporon asahii = experiment: Antifungal activity against Trichosporon asahii 1188 after 72 to 120 hrs by microdilution broth method; assay type: functional, organism-based
[12] = test system: Staphylococcus epidermidis; experiment: Antibacterial activity against methicillin-resistant Staphylococcus epidermidis H 5996/08 after 24 to 48 hrs by microdilution broth method; assay type: functional, organism-based
Pseudomonas aeruginosa = experiment: Antibacterial activity against Pseudomonas aeruginosa CCM 1961 after 24 to 48 hrs by microdilution broth method; assay type: functional, organism-based; how it was run: as §2
Mycobacterium kansasii [13] = experiment: Antimycobacterial activity against pyrazinamide-resistant Mycobacterium kansasii CNCTC My 235/80 after 5 days by microplate alamar blue assay; assay type: functional; settings: CNCTC My 235/80, 120 h; how it was run: as §1
[14] = test system: Mycolicibacterium smegmatis; experiment: Antimycobacterial activity against pyrazinamide-resistant Mycobacterium smegmatis; assay type: functional
Mycobacterium kansasii [15] = experiment: Antimycobacterial activity against pyrazinamide-resistant Mycobacterium kansasii; assay type: functional
[16] = test system: Mycobacterium tuberculosis; experiment: Antimycobacterial activity against Mycobacterium tuberculosis H37Rv CNCTC My 331/88 after 5 days by microplate alamar blue assay; assay type: functional; settings: H37Rv CNCTC My 331/88, 120 h; how it was run: as §1
[17] = Selectivity index, ratio of IC50 for human HepG2 cells to MIC for Mycobacterium tuberculosis H37Rv CNCTC My 331/88; assay type: toxicity, cell-based; settings: read-out: Selectivity Index
How it was run: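 HepG2 human liver cell viability was measured by a colorimetric tetrazolium-reduction assay, and IC50 was derived from the toxicity curves. MIC against M. tuberculosis H37Rv came from the alamar blue microplate assay at pH 5.6. SI = IC50/MIC, both in molar units.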

Klebsiella pneumoniae [18] = experiment: Antibacterial activity against ESBL positive Klebsiella pneumoniae J 14368/08 after 24 to 48 hrs by microdilution broth method; assay type: functional, organism-based; how it was run: as §2

NC(=O)c1cnc(Cl)cn1
Activity (Lichtheimia corymbifera): inactive | MIC [1]: 8 µg/mL (≈ 50.8 µM) | MIC (Mycobacterium avium [2]): > 100 µg/mL | Activity (Candida tropicalis): inactive | Activity [3]: inactive | Activity (Escherichia coli): inactive | Activity (Staphylococcus aureus): inactive | Activity (Klebsiella pneumoniae [4]): inactive | Activity (Nakaseomyces glabratus): inactive | MIC (Mycobacterium avium [5]): 8 µg/mL (≈ 50.8 µM) | Activity (Pichia kudriavzevii): inactive | MIC (Mycobacterium avium [6]): > 100 µg/mL | Activity (Candida albicans): inactive | Activity [7]: inactive | Activity [8]: inactive | MIC [9]: 8 µg/mL (≈ 50.8 µM) | log K [10]: -0.3891 | Activity [11]: inactive | Activity (Enterococcus sp.): inactive | Activity (Aspergillus fumigatus): inactive | IC50 (HepG2): 1600 µM | Activity (Trichosporon asahii): inactive | Activity [12]: inactive | Activity (Pseudomonas aeruginosa): inactive | MIC (Mycobacterium kansasii [13]): 79 µM (≈ 12.4 µg/mL) | MIC [14]: 8 µg/mL (≈ 50.8 µM) | MIC (Mycobacterium kansasii [15]): 8 µg/mL (≈ 50.8 µM) | MIC [16]: 317 µM (≈ 49.9 µg/mL) | selectivity ratio [17]: 5 | Activity (Klebsiella pneumoniae [18]): inactive
